Results on nine compounds are retold here after ChEMBL document CHEMBL1123658, “1-(2-pyridinyl)piperazine derivatives with antianaphylactic, antibronchospastic, and mast cell stabilizing activities” (J Med Chem, 1987).

Data set [1] has as its system Rattus norvegicus. Briefly: Rat PCA Test(50% inhibition of spot areas)in the female albino rats after oral administration in 10% aqueous acacia gum; value ranges from 99-191. In kind it is functional. Particulars: read-out: ID50 (the source's name). The method, boiled down:
(§1)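 Female rats (200-250 g) were passively sensitized by ventral intradermal anti-egg-albumin antiserum. This was raised in rats by intramuscular 1% egg albumin plus ip H. pertussis vaccine, with serum taken at 12 days. After 24 h, groups of 10 were dosed orally with compound or vehicle (10 mL/kg). At 60 min, iv challenge used 0.3% egg albumin with 1% Evans blue. Blued areas were measured after 30 min.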

The subject of data set [2] is Rattus norvegicus. Briefly: Rat PCA Test(50% inhibition of spot areas)in the female albino rats after (ip) administration in 10% aqueous acacia gum; value ranges from 42-79. In kind it is functional. Particulars: read-out: ID50 (the source's name). The method in brief:
(§2)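 Female albino rats (200–250 g) received intradermal ventral injections of rat anti-egg-albumin antiserum; donors were raised with egg albumin im plus H. pertussis ip, and serum was taken at 12 days. 24 h later, compound was given ip in 10% acacia gum (10 mL/kg), 10 rats/group. Challenge 30 min later was iv 0.3% egg albumin plus 1% Evans blue. Blued areas were measured 30 min after challenge.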

The nature of data set [3]: In vivo toxic effect was determined in mouse after intraperitoneal administration with 10% aqueous acacia gum; value ranges from 0.30-0.61. Format: toxicity, organism-based. To be noted: ip. The method, boiled down:
(§3)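 Female albino mice (20-30 g), 10 animals per dose, dosed intraperitoneally with compound in solution or suspension; compounds tested as salts unless noted. Mortality was recorded over 7 days.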

Data set [4] is described as follows: In vivo toxic effect was determined in mouse after oral administration with 10% aqueous acacia gum; value ranges from 1.75-2.99. Format: toxicity, organism-based. The method, boiled down:
(§4)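 Female albino mice, 20-30 g. Compound given orally as solution or suspension in 10% aqueous acacia gum, 10 animals per dose. Deaths recorded over 7 days.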

The subject of another data set is Cavia porcellus. Briefly: Antibronchospatic activity determined by histamine stimulated bronchospasm inhibition in guinea pigs after(i.v.) administration. Format: functional, Bronchiole. The method in brief:
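Guinea pigs, Konzett–Rössler preparation. Bronchospasm was induced with histamine. Compound was given iv (1 mL/kg) 1 min before the agonist, dissolved in saline or saline with slight excess HCl or CH3SO3H (pH 3.5–4). Three doses were tested in duplicate, chosen to give 20–90% inhibition. ID75 was read graphically from log dose–response curves.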

Data set [5] has as its system Rattus norvegicus. Nature of the data set: Inhibition of mast cell degranulation was assessed in female albino rats at a dose of 23 umol/kg iv. In kind it is functional.
Data set [6] is described as follows: In vivo toxic effect was determined in mouse after intraperitoneal administration with 10% aqueous acacia gum; value ranges from 3.43-5.07. In kind it is toxicity, organism-based. To be noted: ip. The method in brief:
as §3

Data set [7] concerns Rattus norvegicus. Nature of the data set: Rat PCA Test(50% inhibition of spot areas)in the female albino rats after (ip) administration in 10% aqueous acacia gum; value ranges from 206-307. In kind it is functional. Particulars: read-out: ID50 (the source's name). The method in brief: as §2
In data set [8] the test system is Rattus norvegicus. Briefly: Rat PCA Test(50% inhibition of spot areas)in the female albino rats after oral administration in 10% aqueous acacia gum. Format: functional. Particulars: read-out: ID50 (the source's name). The method, boiled down:
as §1

Data set [9] is described as follows: In vivo toxic effect was determined in mouse after intraperitoneal administration with 10% aqueous acacia gum; value ranges from 0.57-1.04. Format: toxicity, organism-based. Particulars: ip. The method in brief:
as §3

Data set [10] in a line: In vivo toxic effect was determined in mouse after oral administration with 10% aqueous acacia gum; value ranges from 0.99-1.61. In kind it is toxicity, organism-based. The method, boiled down: as §4
For data set [11], the system named is Rattus norvegicus. Nature of the data set: Rat PCA Test(50% inhibition of spot areas)in the female albino rats after (ip) administration in 10% aqueous acacia gum; value ranges from 43-53. To be noted: read-out: ID50 (the source's name). Format: functional. The method in brief:
as §2

Data set [12] deals with Rattus norvegicus. Briefly: Inhibition of mast cell degranulation was assessed in female albino rats at a dose of 47 umol/kg iv. Format: functional.
Data set [13] can be described thus: In vivo toxic effect was determined in mouse after intraperitoneal administration with 10% aqueous acacia gum; value ranges from 0.55-1.17. In kind it is toxicity, organism-based. To be noted: ip. The method, boiled down: as §3
Data set [14] deals with Rattus norvegicus. Nature of the data set: Inhibition of mast cell degranulation was assessed in female albino rats at a dose of 48 umol/kg iv. Format: functional.
The nature of data set [15]: In vivo toxic effect was determined in mouse after oral administration with 10% aqueous acacia gum; value ranges from 0.69-1.33. Format: toxicity, organism-based. The method, boiled down: as §4
The subject of data set [16] is Rattus norvegicus. Briefly: Rat PCA Test(50% inhibition of spot areas)in the female albino rats after (ip) administration in 10% aqueous acacia gum; value ranges from […]. Particulars: read-out: ID50 (the source's name). In kind it is functional. The method in brief:
as §2

In data set [17] the test system is Rattus norvegicus. Briefly: Inhibition of mast cell degranulation was assessed in female albino rats at a dose of 28 umol/kg iv. In kind it is functional.
A short description of data set [18]: In vivo toxic effect was determined in mouse after intraperitoneal administration with 10% aqueous acacia gum; value ranges from 2.17-4.89. Format: toxicity, organism-based. Particulars: ip. The method in brief:
as §3

The subject of data set [19] is Rattus norvegicus. Nature of the data set: Rat PCA Test(50% inhibition of spot areas)in the female albino rats after oral administration in 10% aqueous acacia gum; value ranges from 80-130. In kind it is functional. To be noted: read-out: ID50 (the source's name). The method in brief:
as §1

Data set [20] is described as follows: In vivo toxic effect was determined in mouse after oral administration with 10% aqueous acacia gum; value ranges from 5.08-7.62. In kind it is toxicity, organism-based. The method, boiled down: as §4
Data set [21] concerns Rattus norvegicus. Briefly: Rat PCA Test(50% inhibition of spot areas)in the female albino rats after (ip) administration in 10% aqueous acacia gum; value ranges from 11-48. In kind it is functional. To be noted: read-out: ID50 (the source's name). The method in brief:
as §2

The test system of data set [22] is Rattus norvegicus. Nature of the data set: Rat PCA Test(50% inhibition of spot areas)in the female albino rats after oral administration in 10% aqueous acacia gum; value ranges from 72-115. In kind it is functional. Particulars: read-out: ID50 (the source's name). The method in brief: as §1
Data set [23] in a line: In vivo toxic effect was determined in mouse after intraperitoneal administration with 10% aqueous acacia gum; value ranges from 0.92-1.65. Format: toxicity, organism-based. To be noted: ip. The method, boiled down:
as §3

Data set [24] can be described thus: In vivo toxic effect was determined in mouse after oral administration with 10% aqueous acacia gum; value ranges from 0.92-1.78. Format: toxicity, organism-based. The method in brief:
as §4

In data set [25] the test system is Rattus norvegicus. Nature of the data set: Inhibition of mast cell degranulation was assessed in female albino rats at a dose of 31 umol/kg iv. In kind it is functional.
Data set [26] is described as follows: In vivo toxic effect was determined in mouse after intraperitoneal administration with 10% aqueous acacia gum; value ranges from 4.25-7.74. In kind it is toxicity, organism-based. To be noted: ip. The method in brief: as §3
Data set [27] concerns Rattus norvegicus. Nature of the data set: Rat PCA Test(50% inhibition of spot areas)in the female albino rats after (ip) administration in 10% aqueous acacia gum. Format: functional. Particulars: read-out: ID50 (the source's name). The method, boiled down: as §2
For data set [28], the system named is Rattus norvegicus. Nature of the data set: Inhibition of mast cell degranulation was assessed in female albino rats at a dose of 35 umol/kg iv. In kind it is functional.
Data set [29] concerns Rattus norvegicus. Briefly: Rat PCA Test(50% inhibition of spot areas)in the female albino rats after (ip) administration in 10% aqueous acacia gum; value ranges from 115-142. Format: functional. To be noted: read-out: ID50 (the source's name). The method, boiled down: as §2
Data set [30] can be described thus: In vivo toxicity in mouse after oral administration with 10% aqueous acacia gum. In kind it is organism-based. The method, boiled down: as §4
For data set [31], the system named is Rattus norvegicus. Nature of the data set: Rat PCA Test(50% inhibition of spot areas)in the female albino rats after oral administration in 10% aqueous acacia gum; value ranges from 8-11. Format: functional. Particulars: read-out: ID50 (the source's name). The method in brief:
as §1

SMILES strings stand for the structures. Where only a bound is given, the exact number is not on record here.

Take `Cl.Cl.O=C(CCN1CCN(c2ccccn2)CC1)Nc1cccc([N+](=O)[O-])c1`: the ED50 in the data set with Rattus norvegicus [1] turned out to be 137 µmol/kg; with Rattus norvegicus [2] it was 58 µmol/kg. Also, the LD50 in [3] turned out to be 420 µmol/kg; in data set [4], 2070 µmol/kg. The compound further displayed an ID75 in the data set with Cavia porcellus of 0.37 µM/kg. In the data set on Rattus norvegicus [5], this compound came in with an inhibition in vivo at 23 µmol/kg of 87%.
`COC(=O)CCN1CCN(c2ccccn2)CC1.Cl` registered an LD50 in [6] of 4020 µmol/kg. For the same compound, in the data set with Rattus norvegicus [7], the ED50 was 252 µmol/kg. Further, in the data set on Cavia porcellus, the ID75 worked out at 3.5 µM/kg.
For `COc1ccc(NC(=O)CCN2CCN(c3ccccn3)CC2)cc1.Cl.Cl`, the ED50 in the data set with Rattus norvegicus [8] was more than 95 µmol/kg; in the data set with Rattus norvegicus [11], 48 µmol/kg. Further, the LD50 was 710 µmol/kg in data set [9] and 1160 µmol/kg in data set [10]. Further, the ID75 in the data set with Cavia porcellus was 0.24 µM/kg. This compound also gave an inhibition in vivo at 47 µmol/kg in the data set on Rattus norvegicus [12] of 19%.
As to `Cl.Cl.O=C(CCN1CCN(c2ccccn2)CC1)Nc1ccc(Cl)cc1`, the values for the ED50 with Rattus norvegicus [8] and in the data set with Rattus norvegicus [16] were more than 96 µmol/kg and 43 µmol/kg, respectively. Moreover, the LD50 in data set [13] was 620 µmol/kg; in [15], 960 µmol/kg. This compound also yielded an inhibition in vivo at 48 µmol/kg in the data set with Rattus norvegicus [14] of 0%.
The compound `CC(O)c1ccc(NC(=O)CCN2CCN(c3ccccn3)CC2)cc1` (configuration not stated) came in with an inhibition in vivo at 28 µmol/kg with Rattus norvegicus [17] of 22%. The LD50 was 3250 µmol/kg in [18] and 5970 µmol/kg in data set [20]. Besides, the ED50 with Rattus norvegicus [19] came to 103 µmol/kg. In the data set with Cavia porcellus, this compound had an ID75 of 0.48 µM/kg.
`Nc1ccc(NC(=O)CCN2CCN(c3ccccn3)CC2)cc1`: the ED50 with Rattus norvegicus [21] turned out to be 23 µmol/kg; with Rattus norvegicus [22], 91 µmol/kg. Also, the figures for the LD50 in data set [23] and in [24] were 1110 µmol/kg and 1290 µmol/kg, respectively. This compound showed an ID75 with Cavia porcellus of 0.02 µM/kg. This compound also had an inhibition in vivo at 31 µmol/kg with Rattus norvegicus [25] of 84%.
In [26], `O=C(O)CCN1CCN(c2ccccn2)CC1` gave an LD50 of 5540 µmol/kg. In addition, the ID75 in the data set with Cavia porcellus was found to be 5.23 µM/kg. Besides, in the data set with Rattus norvegicus [27], the ED50 was more than 1280 µmol/kg.
The compound `CCOC(=O)C(=O)Nc1ccc(NC(=O)CCN2CCN(c3ccccn3)CC2)cc1` displayed an inhibition in vivo at 35 µmol/kg in the data set on Rattus norvegicus [28] of 7%. Also, the ED50 in the data set on Rattus norvegicus [29] came out at 127 µmol/kg. Moreover, the ID75 in the data set on Cavia porcellus stood at 0.23 µM/kg. Also, the LD50 in data set [30] was more than 7050 µmol/kg.
`O=c1[nH]c2ccccc2n1CCCN1CCN(C(c2ccccc2)c2ccccc2)CC1` [OXATOMIDE]: the ID75 in the data set with Cavia porcellus was found to be 0.08 µM/kg. The inhibition in vivo at 23 µmol/kg in the data set with Rattus norvegicus [5] amounted to 40%. The ED50 in the data set on Rattus norvegicus [31] came to 9 µmol/kg. The LD50 in data set [30] was more than 7300 µmol/kg.

By LD50 is commonly meant the dose expected to kill half of the subjects tested. High values mean a less toxic substance, low ones a more toxic substance. For orientation: inhibition in vivo means the percentage by which the read-out fell short of the control. Read a high inhibition in vivo as strong suppression.
